Most compounds without a hit are left out; they make up all but 4.1% or so of the library.
MEKK3 PB1 HTS: modulators of MEKK3-MEK5 PB1 binding, primary screen, biochemical, wildtype MEKK3, multiplex bead flow cytometry, Alexa488-MEK5 | bead-based flow cytometry, Alexa488-MEK5 binding to MEKK3; actives lie on both sides; 0 = blocked by unlabeled MEK5, 100 = vehicle | AID 1529, 2009 | 1.4% of 290,000 active | binding response (% of control), % at 10 µM | Mitogen-activated protein kinase kinase kinase 3 (Homo sapiens), Q99759;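 active = binding response more than 3 SD above or below the average of its plate-row segment, actives on both sides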;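 note: Alexa488 bead fluorescence after subtracting the streptavidin-only scavenger bead signal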
Target sequence (Q99759 whole entry, looked up): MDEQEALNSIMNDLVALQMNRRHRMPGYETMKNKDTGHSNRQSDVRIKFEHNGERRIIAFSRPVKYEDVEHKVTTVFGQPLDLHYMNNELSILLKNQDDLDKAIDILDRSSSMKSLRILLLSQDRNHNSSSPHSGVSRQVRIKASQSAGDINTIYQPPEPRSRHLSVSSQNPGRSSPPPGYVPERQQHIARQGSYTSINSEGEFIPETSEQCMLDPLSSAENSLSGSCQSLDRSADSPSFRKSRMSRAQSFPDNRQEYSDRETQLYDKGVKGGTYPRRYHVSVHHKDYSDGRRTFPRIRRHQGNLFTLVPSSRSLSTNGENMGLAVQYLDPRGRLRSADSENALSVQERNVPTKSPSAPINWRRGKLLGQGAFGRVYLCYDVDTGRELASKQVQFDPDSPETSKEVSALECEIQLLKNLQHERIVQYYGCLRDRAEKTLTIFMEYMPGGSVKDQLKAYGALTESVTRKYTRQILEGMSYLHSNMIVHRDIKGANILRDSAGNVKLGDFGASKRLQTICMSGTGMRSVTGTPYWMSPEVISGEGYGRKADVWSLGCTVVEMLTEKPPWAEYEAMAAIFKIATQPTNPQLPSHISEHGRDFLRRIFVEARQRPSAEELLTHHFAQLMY
HCV NS3 hel inh: inhibitors of HCV NS3 helicase, primary screen, biochemical, Cy5 molecular beacon fluorescence; Hepatitis C virus NS3 helicase; NS3 helicase DNA unwinding; inhibition, % at 10.9 µM; 0.56% of 290,000 active; AID 1800, 2009;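 active = inhibition above the mean of all tested compounds plus 3 SD, set per campaign, cut at about 35% in these data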;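 note: 0% = DMSO wells and 100% = thioflavine S control wells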
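Control set: DMSO versus 110 µM thioflavine S; Material: NS3 helicase fragment of HCV; Measured by: Cy5 fluorescence at 0 and 60 min, beacon hairpin quenching; Read-out basis: percent inhibition from t60/t0 fluorescence ratio; Times: reaction time 60 min, 25 °C; Repeats: single replicate; Compound dosing: single dose, 10.9 µM nominal final, DMSO 0.8% final.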
MEKK2 mut-MEK5: MEK5 binding signal on mutant MEKK2 PB1, primary screen, biochemical, multiplex bead flow cytometry, Alexa488-MEK5; Alexa488-MEK5 binding to MEKK2 mutant; percent response, % at 10 µM; 0.35% of 290,000 active; in the data active = percent response above about 24%, passing the limit was not always enough
T cruzi repl: inhibitors of intracellular T. cruzi growth, primary screen, luminescence, NIH3T3 host cells; T. cruzi beta-gal in NIH3T3, 90 h; inhibition, % (concentration not given with the values); 1.4% of 300,000 active; AID 1885, 2009;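 active = mean inhibition across valid replicates above about 55%, limit read from the data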;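 note: signal also drops with host cell toxicity which is not excluded here; 0% = plate median of DMSO wells and 100% = zero luminescence signal; higher percent means less beta-gal luminescence so fewer parasites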
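assay system = mouse NIH/3T3 fibroblasts infected with β-gal-expressing T. cruzi Tulahuen C4 | input = 5,000 NIH/3T3 host cells per well | buffer or medium = DMEM plus 2% FBS | timing = 3 h host attachment, then at least 90 h co-culture | measured by = GalScreen luminescence, 60 min | evaluation = luminescence reflecting intracellular parasite burden, expressed as percent inhibition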
FID counter: compounds displacing fluorescent DNA intercalator, primary screen, artefact control for HCV NS3 helicase inhibitor project, biochemical, FID fluorescence; DNA fluorescent intercalator displacement; inhibition, % at 7.9 µM; 0.17% of 290,000 active; AID 1845, 2009; in the data active = inhibition above about 37%;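 note: 0% = vehicle and 100% = reference compound; higher means more ethidium bromide displaced from hairpin DNA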
MEKK2 WT-MEK5: modulators of MEK5 binding to wildtype MEKK2, primary screen, biochemical, multiplex bead flow cytometry, Alexa488-MEK5. Mitogen-activated protein kinase kinase kinase 2 (Homo sapiens), Q9Y2U5. Alexa488-MEK5 binding to MEKK2 WT; actives lie on both sides. binding response (% of control), % at 10 µM. 1.1% of 290,000 active. AID 1531, 2009; in the data active = binding response below about 67% or above about 130%
* = called active by the depositor; · = no result shown; [ ] = dose if it differs, or a comment.

SMILES | MEKK3 PB1 HTS | HCV NS3 hel inh | MEKK2 mut-MEK5 | T cruzi repl | FID counter | MEKK2 WT-MEK5
CC1(C)Cc2c(sc(NC(=O)C(=O)N3CCOCC3)c2C(N)=O)CO1 | 93 | 28 | 0 | -10 | -19 | 94
COc1ccc(Nc2nc(-c3ccccc3)nc3ccccc23)c(OC)c1 | 100 | -1 | -3 | 65* | 6 | 98
O=[N+]([O-])c1cn(-c2nc(-c3ccco3)cc(C(F)(F)F)n2)cn1 | 102 | -2 | 3 | 65* | -1 | 100
COc1ccc2c(C)cc(SCC(=O)c3ccc4c(c3)OCO4)nc2c1 | 101 | 11 | 4 | 59* | -3 | 100
CCn1c(CNC(=O)c2cccnc2)cc2ccccc21 | 105 | 4 | 13 | 2 | -6 | 113
COc1ccccc1N1CCN(C/C=C/c2ccc(N(C)C)cc2)CC1 | 101 | -14 | 10 | 55* | 8 | 118
COc1ccccc1-c1ccc(SCc2cccc(F)c2)nn1 | 101 | -2 | -3 | 1 | -15 | 97
CCN(CC)CCNC(=O)c1ccc(NC(=O)c2cn(-c3ccc(F)cc3)nc2-c2cccc(OC)c2)cc1 | 108 | -48 | 51* | 65* | 33 | 222*
Clc1ccccc1N1CCN(Cc2c[nH]c3ccccc23)CC1 | · | · | · | 74* | · | ·
CN(C)CCCNc1c2c(nc3ccccc13)CCC2 | 97 | -9 | 11 | 39 | 53* | 116
O=C(Nc1ccc(OC(F)(F)F)cc1)Nc1cccc([N+](=O)[O-])c1 | 109 | 0 | 23 | 47 | 20 | 119
CC(C)c1onc(C(=O)N2CCN(C(c3ccccc3)c3ccccc3)CC2)c1[N+](=O)[O-] | 102 | -3 | -5 | 57* | -4 | 98
COCCCNCC(O)COc1ccccc1F (configuration not stated) | 99 | -7 | 37 | -16 | -1 | 10*
COc1cccc2c1C(=O)c1c(O)c3c(c(O)c1C2=O)C[C@@](O)(C(=O)CO)C[C@@H]3O[C@H]1C[C@H](N)[C@@H](O)[C@H](C)O1 | 99 | · | 11 | 48 | · | 7.0*
O=C(CNC(=S)N(Cc1ccccc1)Cc1ccccc1F)NCCc1ccc(Cl)cc1 | 96 | 1 | -1 | 85* | -15 | 96
COc1cccc(CC(NC(C)=O)C(=O)NC2CCN(C(=O)c3ccc(Cl)cc3)CC2)c1OC (configuration not stated) | 98 | -2 | -2 | 6 | -37 | 100
CCn1c(SCCN2CCOCC2)nc2c1c(=O)n(C)c(=O)n2C | 106 | 3 | 4 | 7 | -5 | 110
O=C(CSc1nnc(-c2ccccc2Cl)o1)N1CCOCC1 | 101 | 7 | -1 | -16 | -9 | 97
CCc1nnc(NC(=O)c2sc3nc4c(cc3c2N)CCCCC4)s1 | 139* | 13 | 2 | 10 | -2 | 106
CCC(=O)Nc1ccc2nc(C3CC3)n(Cc3ccc(C(C)(C)C)cc3)c(=O)c2c1 | 87 | -11 | -21 | 58* | -18 | 85
CCC(C)OC(=O)C[N+](C)(C)CCOC1CC2CCC1(C)C2(C)C (configuration not stated) | 97 | -27 | -6 | 64* | 19 | 97
Cn1c(=NC(=O)CCl)sc2ccccc21 | 104 | -1 | 3 | 62* | -4 | 104
COc1ccc(-n2nc3c(N4CCC(C(=O)NCCc5ccccc5C)CC4)nnc(C)c3c2C)cc1 | 108 | -41 | 9 | 10 | 8 | 112
C[n+]1cccc(O)c1SCc1ccccc1 | · | · | · | -20 | · | ·
CN(C)CCCN1C(=O)c2cccc3c([N+](=O)[O-])ccc(c23)C1=O | 99 | 11 | 0 | · | 41* | 98
SMILES | MEKK3 PB1 HTS | HCV NS3 hel inh | MEKK2 mut-MEK5 | T cruzi repl | FID counter | MEKK2 WT-MEK5
COc1ccc2nc(C)cc(NCc3cccc(C(F)(F)F)c3)c2c1 | 104 | -42 | 16 | 42 | 20 | 154*
CC1CCN(S(=O)(=O)c2ccc3c(c2)C(=NO)c2cc(S(=O)(=O)N4CCC(C)CC4)ccc2-3)CC1 | 94 | 9 | 4 | · | -4 | 91
COCCn1c(C)cc(C(=O)CSc2cc(C)c3ccc(OC)cc3n2)c1C | 102 | -1 | 2 | -5 | -21 | 102
COc1cc(/C=N/NC(=S)NCc2ccccc2)ccc1OCC#N | 102 | -2 | 2 | -12 | -14 | 100
COc1cccc(C(Nc2ccccn2)c2c(NC(=O)c3ccco3)sc(C)c2C)c1 (configuration not stated) | 97 | -17 | 4 | 59* | -12 | 106
O=C(CCCN1C(=O)c2cccc3cccc(c23)C1=O)N1CCN(c2ncccn2)CC1 | 97 | -12 | -2 | -1 | -4 | 94
Cc1ccc(S(=O)(=O)N/N=C\c2ccc(C)o2)cc1 | 98 | 6 | 1 | -8 | -7 | 100
COc1cccc(CN(C)CC2CCCN(CCc3ccccc3C)C2)c1 (configuration not stated) | 107 | -17 | 14 | 55* | 14 | 137
CC1=CC(C)(C)N(C(=O)CNC2CCCC2)c2cc(C)ccc21 | 101 | 31 | -11 | 8 | 24 | 94
COc1ccccc1NC(=O)CCc1nnc2ccc(N3CCC4(CC3)OCCO4)nn12 | 102 | 33 | 1 | -5 | -50 | 104
FC(F)(F)c1ccc2c(c1)nc1n2CCCC1 | 104 | -2 | 3 | -7 | 0 | 109
COc1ccc(NS(=O)(=O)c2cccs2)cc1S(=O)(=O)N1CCCCC1 | · | · | · | -7 | · | ·
CCOC(=O)c1c(NC(=O)CSc2nc3cc(Cl)ccc3c(=O)n2Cc2ccco2)sc(C(=O)N(C)C)c1C | 102 | 8 | 19 | 61* | -5 | 103
COc1cc(S(=O)(=O)N(C)C)ccc1Br | 95 | -8 | -8 | -1 | -1 | 91
CSc1nc(-c2ccc(C)cc2)nc(C(Cl)Cl)n1 | · | -4 | · | 56* | 1 | ·
Cc1cc(Br)ccc1NC(=O)C1C2CCC(O2)C1C(=O)O (configuration not stated) | 103 | 9 | 10 | -12 | 1 | 108
